Reference: PubChem BioAssay AID651708 (Sanford-Burnham Center for Chemical Genomics, 2012)
Calls of active or inactive are those of the source.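 Rule for the calls: active = compound with IC50 above 30 µM at both the APJ and CCR6 off-target receptors, and at most 10 µM at CXCR6; inactive = the rest.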

Columns and labels:
Test in all cases: GPCR panel antagonist activity incl. apelin receptor – cell-based, CHO-K1 PathHunter beta-arrestin, luminescence, set 3, selectivity assay for CXCR6 antagonist project, profiling panel (AID 651708)
[1] = molecular target: Apelin receptor (Homo sapiens) (UniProt P35414); settings: antagonist mode, APJ
Sequence of Apelin receptor (Homo sapiens) (P35414 whole entry, looked up): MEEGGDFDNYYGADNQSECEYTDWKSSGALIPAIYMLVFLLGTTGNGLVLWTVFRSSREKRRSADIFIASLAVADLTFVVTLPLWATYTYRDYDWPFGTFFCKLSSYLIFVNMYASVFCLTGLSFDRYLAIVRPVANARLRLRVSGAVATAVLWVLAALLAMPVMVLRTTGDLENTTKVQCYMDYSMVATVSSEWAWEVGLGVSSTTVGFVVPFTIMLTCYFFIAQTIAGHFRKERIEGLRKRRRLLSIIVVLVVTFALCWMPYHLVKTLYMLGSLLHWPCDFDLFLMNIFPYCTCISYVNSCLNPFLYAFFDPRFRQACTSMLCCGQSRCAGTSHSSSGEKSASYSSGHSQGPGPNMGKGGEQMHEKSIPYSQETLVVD
Outline: (§1)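 Signal: β-arrestin recruitment luminescence; test system: CHO-K1 PathHunter β-arrestin cell lines for APJ, CCR6 or CXCR6; also added: APJ 10 nM Apelin-13, CCR6 14 nM CCL20, CXCR6 CXCL16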

[2] = molecular target: C-C chemokine receptor type 6 (Homo sapiens) (UniProt P51684); settings: antagonist mode
Sequence of C-C chemokine receptor type 6 (Homo sapiens) (P51684 whole entry, looked up): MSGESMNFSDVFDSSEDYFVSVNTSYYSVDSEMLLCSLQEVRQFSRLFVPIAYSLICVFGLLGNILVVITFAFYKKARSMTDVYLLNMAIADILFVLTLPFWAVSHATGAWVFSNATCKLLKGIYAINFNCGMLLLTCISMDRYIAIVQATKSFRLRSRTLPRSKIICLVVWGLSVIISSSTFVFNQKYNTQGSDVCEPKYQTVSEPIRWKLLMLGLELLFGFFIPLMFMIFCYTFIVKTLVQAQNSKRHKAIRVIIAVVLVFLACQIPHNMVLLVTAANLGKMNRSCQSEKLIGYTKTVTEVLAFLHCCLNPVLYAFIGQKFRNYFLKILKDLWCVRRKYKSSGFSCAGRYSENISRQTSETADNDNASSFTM
Outline: as §1

[3] = molecular target: C-X-C chemokine receptor type 6 (Homo sapiens) (UniProt O00574); settings: antagonist mode
Sequence of C-X-C chemokine receptor type 6 (Homo sapiens) (O00574 whole entry, looked up): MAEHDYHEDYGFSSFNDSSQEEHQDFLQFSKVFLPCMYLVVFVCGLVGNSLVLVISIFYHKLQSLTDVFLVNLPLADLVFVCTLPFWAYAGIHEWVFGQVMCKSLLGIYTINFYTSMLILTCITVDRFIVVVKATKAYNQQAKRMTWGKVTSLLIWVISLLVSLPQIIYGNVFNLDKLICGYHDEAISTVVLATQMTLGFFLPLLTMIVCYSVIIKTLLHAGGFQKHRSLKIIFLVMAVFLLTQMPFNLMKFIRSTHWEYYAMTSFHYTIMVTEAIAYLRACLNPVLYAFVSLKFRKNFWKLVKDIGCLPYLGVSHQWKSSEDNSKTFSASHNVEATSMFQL
Outline: as §1

SMILES | IC50 ([1]; mean of runs) | IC50 ([1]; run 1) [µM] | IC50 ([1]; run 2) [µM] | IC50 ([2]; CCR6, mean of runs) | IC50 ([2]; CCR6, run 1) [µM] | IC50 ([2]; CCR6, run 2) [µM] | IC50 ([3]; CXCR6, mean of runs) | IC50 ([3]; CXCR6, run 1) [µM] | IC50 ([3]; CXCR6, run 2) [µM]
O=C(CN1C2CCCC1CC(NC(=O)c1ccccc1)C2)Nc1ccccc1 (configuration not stated) | > 79 µM (inactive) | > 79 | > 79 | > 79 µM (inactive) | > 79 | > 79 | > 79 µM (inactive) | > 79 | > 79
COc1ccc(C(=O)NC2CC3CCCC(C2)N3CC(=O)Nc2ccc(Cl)cc2)cc1OC (configuration not stated) | > 79 µM (inactive) | > 79 | > 79 | > 79 µM (inactive) | > 79 | > 79 | > 79 µM (inactive) | > 79 | > 79
COc1cc(C(=O)NC2CC3CCCC(C2)N3CC(=O)Nc2ccc(C)cc2)cc(OC)c1OC (configuration not stated) | > 79 µM (inactive) | > 79 | > 79 | > 79 µM (inactive) | > 79 | > 79 | 5.69 µM | 5.37 | 6
COc1ccc(C(=O)NC2CC3CCCC(C2)N3CC(=O)Nc2ccc(C)cc2)cc1OC (configuration not stated) | > 79 µM (inactive) | > 79 | > 79 | > 79 µM (inactive) | > 79 | > 79 | > 79 µM (inactive) | > 79 | > 79
COc1ccc(C(=O)NC2CC3CCCC(C2)N3CC(=O)Nc2ccccc2)cc1 (configuration not stated) | > 79 µM (inactive) | > 79 | > 79 | > 79 µM (inactive) | > 79 | > 79 | > 79 µM (inactive) | > 79 | > 79
COc1ccc(C(=O)NC2CC3CCCC(C2)N3CC(=O)Nc2ccc(F)cc2)cc1OC (configuration not stated) | > 79 µM (inactive) | > 79 | > 79 | > 79 µM (inactive) | > 79 | > 79 | > 79 µM (inactive) | > 79 | > 79
COc1ccccc1NC(=O)CN1C2CCCC1CC(NC(=O)c1cc(OC)c(OC)c(OC)c1)C2 (configuration not stated) | – | > 79 | 25.4 | > 79 µM (inactive) | > 79 | > 79 | 1.95 µM | 1.81 | 2.09
COc1cccc(C(=O)NC2CC3CCCC(C2)N3CC(=O)Nc2ccc(C)cc2)c1 (configuration not stated) | – | > 79 | 1.18 | > 79 µM (inactive) | > 79 | > 79 | > 79 µM (inactive) | > 79 | > 79
COc1ccc(NC(=O)CN2C3CCCC2CC(NC(=O)c2ccc4c(c2)OCO4)C3)cc1 (configuration not stated) | > 79 µM (inactive) | > 79 | > 79 | > 79 µM (inactive) | > 79 | > 79 | > 79 µM (inactive) | > 79 | > 79
COc1cc(C(=O)NC2CC3CCCC(C2)N3CC(=O)Nc2ccc(F)cc2)cc(OC)c1OC (configuration not stated) | > 79 µM (inactive) | > 79 | > 79 | > 79 µM (inactive) | > 79 | > 79 | 3.51 µM | 3.08 | 3.95
COc1ccc(C(=O)NC2CC3CCCC(C2)N3CC(=O)Nc2ccc(Cl)cc2)cc1 (configuration not stated) | > 79 µM (inactive) | > 79 | > 79 | > 79 µM (inactive) | > 79 | > 79 | > 79 µM (inactive) | > 79 | > 79
